Series [1] deals with Rattus norvegicus. Briefly: Antipyretic activity in Wistar rat assessed as reduction in Brewer's yeast-induced hyperthermia measured as rectal temperature at 60 mg/kg, po administered 18 hrs post challenge measured after 1 hr post dose (reference value: 39.300 +/- 0.071 degC). Type of series: functional. Put shortly:
(§1)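 Male Wistar rats (200-300 g), fasted, groups of 5. Fever induced by sc 15% brewer's yeast in normal saline (10 ml/kg). Rectal temperature taken with a digital thermometer inserted about 7 mm. After 18 h, rats at 38 °C or above were used. Dosed orally as suspension in 0.5% CMC; vehicle controls. Temperature then read at set times after dosing. Values are means of five.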

Series [2] is described as follows: Partition co-efficient, log P of the compound in ocatanol-water by shake flask method. Type of series: physicochemical. Particulars: octanol/water. In outline: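 Shake-flask method: 2 mg dissolved in 50 ml water plus 50 ml octanol, shaken 30 min and left 24 h to equilibrate. Phases were separated, and octanol-phase concentration was taken from absorbance against a standard curve. Log P was calculated from that concentration.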

The subject of series [3] is Rattus norvegicus. Briefly: Antipyretic activity in Wistar rat assessed as reduction in Brewer's yeast-induced hyperthermia measured as rectal temperature at 60 mg/kg, po administered 18 hrs post challenge measured after 2 hrs post dose (reference value: 39.320 +/- 0.102 degC). Type of series: functional. Put shortly: as §1
The test system of series [4] is Mus musculus. The series can be described thus: Analgesic activity in albino mouse assessed as inhibition of acetic acid-induced writhing at 60 mg/kg, po administered 1 hr prior challenge relative to control. Format: functional. Put shortly:
(§2)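 Male albino mice (25-30 g), fasted 20-24 h, groups of 5. Dosed orally as suspension in 0.5% sodium CMC; vehicle controls. 1 h later, 1% acetic acid in normal saline (10 ml/kg) given ip. Starting 5 min after injection, writhes counted over 30 min. Percent inhibition calculated from group mean writhes versus control.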
On the technique in general: In writhing tests, fewer writhes than in controls are read as antinociception.

In series [5] the test system is Mus musculus. The series can be described thus: Neurotoxicity in po dosed albino mouse assessed as alteration of motor activity […] by rotarod test. Format: toxicity, organism-based. The note with it: in vivo. (In general: Falling from the rotarod earlier than controls is read as motor impairment.)
The nature of series [6]: Hydrolysis of the compound in simulated intestinal fluid at 10 mg after 120 mins by spectrophotometry. Format: ADME. Particulars: read-out: Drug degradation. In outline: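 Samples shaken on an orbital shaker at 37 ± 2 °C in simulated intestinal fluid. Aliquots were drawn at 0, 15, 30, 45, 60, 75, 90, 105 and 120 min, then diluted, filtered and read spectrophotometrically at each compound's λmax. % hydrolysed = (A0 − A120)/A0 × 100.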

The subject of series [7] is Rattus norvegicus. Briefly: Antipyretic activity in Wistar rat assessed as reduction in Brewer's yeast-induced hyperthermia measured as rectal temperature at 60 mg/kg, po administered 18 hrs post challenge measured after 3 hrs post dose (reference value: 39.400 +/- 0.071 degC). Type of series: functional. Put shortly:
as §1

The subject of series [8] is Rattus norvegicus. Briefly: Antipyretic activity in Wistar rat assessed as reduction in Brewer's yeast-induced hyperthermia measured as rectal temperature at 150 mg/kg, po administered 18 hrs post challenge measured after 1 hr post dose (reference value: 39.300 +/- 0.071 degC). Format: functional. In outline: as §1
The test system of series [9] is Rattus norvegicus. The series can be described thus: Antipyretic activity in Wistar rat assessed as reduction in Brewer's yeast-induced hyperthermia measured as rectal temperature at 150 mg/kg, po administered 18 hrs post challenge measured after 3 hrs post dose (reference value: 39.400 +/- 0.071 degC). Format: functional. Put shortly: as §1
The test system of series [10] is Rattus norvegicus. The series can be described thus: Antipyretic activity in Wistar rat assessed as reduction in Brewer's yeast-induced hyperthermia measured as rectal temperature at 150 mg/kg, po administered 18 hrs post challenge measured after 2 hrs post dose (reference value: 39.320 +/- 0.102 degC). Type of series: functional. In outline:
as §1

Series [11] deals with Mus musculus. The series can be described thus: Analgesic activity in albino mouse assessed as inhibition of acetic acid-induced writhing at 10 mg/kg, po administered 1 hr prior challenge relative to control. Format: functional. Put shortly: as §2
Series [12] relates to Mus musculus. Briefly: Neurotoxicity in albino mouse assessed as alteration of motor activity at 2 mg/kg, po measured after 60 mins for 60 secs by rotarod test. Type of series: toxicity, organism-based. Further details: dose 2 mg/kg, route oral. Particulars: in vivo. Put shortly:
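Male albino mice on a 1 in. knurled wooden rod rotating at 6–10 rpm. Testing began 60 min after oral dosing. Neurological toxicity was defined as failure to stay on the rod for 1 min or more.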

In the case of `COc1ccc(C2C(C)C(=O)CC(c3ccc(F)cc3)N2C(=O)CN2CCN(C)CC2)cc1` (stereo not given), the T with Rattus norvegicus [1] is 38.18 °C; in the series with Rattus norvegicus [3], 37.44 °C; with Rattus norvegicus [7], 37.1 °C. In addition, the log partition coefficient (logP) in series [2] was 1.53. In the series on Mus musculus [4], the inhibition in vivo at 60 mg/kg turned out to be 55.2%. In addition, the Activity result in the series with Mus musculus [5] was “Non-toxic”. Moreover, in [6], the degraded at 2 h is 2.51%.
In the case of `CC1C(=O)CC(c2ccc(F)cc2)N(C(=O)CCl)C1c1ccc(Cl)cc1` (stereo not given), the T turned out to be 38.14 °C in the series with Rattus norvegicus [1], 37.54 °C in the series with Rattus norvegicus [3] and 37.16 °C in the series on Rattus norvegicus [7]. Further, the logP in series [2] was found to be 1.72. In addition, the inhibition in vivo at 60 mg/kg in the series on Mus musculus [4] was determined as 57.6%. Also, the Activity entry in the series on Mus musculus [5] is recorded as “Non-toxic”. Moreover, the degraded at 2 h in [6] is 1.17%.
On to `CC(=O)Nc1ccc(O)cc1` [ACETAMINOPHEN], for which the T was 37.88 °C with Rattus norvegicus [8], 37.1 °C in the series on Rattus norvegicus [9] and 37.14 °C in the series on Rattus norvegicus [10].
On to `CC1C(=O)CC(c2ccc(F)cc2)N(C(=O)CN2CCN(C)CC2)C1c1ccc(Cl)cc1` (stereo not given), for which the T with Rattus norvegicus [1] was 37.9 °C; in the series on Rattus norvegicus [3], 37.16 °C; in the series on Rattus norvegicus [7] it was 37.18 °C. In addition, the logP in [2] was found to be 2.09. In addition, in the series on Mus musculus [4], the inhibition in vivo at 60 mg/kg is 65.5%. Moreover, the Activity entry in the series on Mus musculus [5] is given as “Non-toxic”. For the same molecule, the degraded at 2 h in [6] was 4.49%.
As for `COc1ccc(C2C(C)C(=O)CC(c3ccc(F)cc3)N2C(=O)CCl)cc1` (stereo not given), the T with Rattus norvegicus [1] was found to be 38.58 °C; in the series with Rattus norvegicus [3] it was 37.9 °C; in the series with Rattus norvegicus [7], 37.2 °C. Further, in [2], the logP was found to be 1.42. In addition, in the series on Mus musculus [4], the inhibition in vivo at 60 mg/kg is 51.2%. Further, in the series on Mus musculus [5], the Activity entry was “Non-toxic”. In series [6], the degraded at 2 h is 2.01%.
With `COc1ccc(C2C(C)C(=O)CC(c3ccc(Cl)cc3)N2C(=O)CN2CCN(C)CC2)cc1` (stereo not given), the T in the series on Rattus norvegicus [1] was 38.52 °C; in the series on Rattus norvegicus [3], 37.68 °C; with Rattus norvegicus [7] it was 37.28 °C. The logP in series [2] is 1.48. In the series on Mus musculus [4], the inhibition in vivo at 60 mg/kg came out at 53%. Moreover, in the series with Mus musculus [5], the Activity entry is “Non-toxic”. Also, the degraded at 2 h in series [6] was 18.8%.
For `COc1ccc(C2C(C)C(=O)CC(c3ccc(Cl)cc3)N2C(=O)CCl)cc1` (stereo not given), the T in the series with Rattus norvegicus [1] was found to be 38.76 °C; in the series on Rattus norvegicus [3], 38.36 °C; in the series with Rattus norvegicus [7], 37.2 °C. The molecule also had a lipophilicity (logP) in series [2] of 1.29. Moreover, in the series on Mus musculus [4], the inhibition in vivo at 60 mg/kg was found to be 44.1%. Moreover, in the series with Mus musculus [5], the Activity entry is recorded as “Non-toxic”. For the same molecule, the degraded at 2 h in [6] is 2.68%.
`CC1C(=O)CC(c2ccc(Cl)cc2)N(C(=O)CN2CCN(C)CC2)C1c1ccc(N(C)C)cc1` (stereo not given): the values for the T in the series with Rattus norvegicus [1], in the series on Rattus norvegicus [3] and in the series with Rattus norvegicus [7] were 38.9 °C, 38.14 °C and 37.52 °C, respectively. Besides, the log partition coefficient (logP) in series [2] amounted to 1.35. Further, in the series on Mus musculus [4], the inhibition in vivo at 60 mg/kg was 28.1%. For the same molecule, the Activity result in the series with Mus musculus [5] is reported as “Non-toxic”. Further, the degraded at 2 h in [6] is 77.6%.
Turning to `CC1C(=O)CC(c2ccc(Cl)cc2)N(C(=O)CCl)C1c1ccc(N(C)C)cc1` (stereo not given), the T with Rattus norvegicus [1] was 39 °C; in the series with Rattus norvegicus [3], 38.56 °C; with Rattus norvegicus [7], 37.86 °C. In series [2], this molecule yielded a logP of 1.24. Further, the inhibition in vivo at 60 mg/kg in the series with Mus musculus [4] came to 17.8%. Further, the Activity entry in the series with Mus musculus [5] is given as “Non-toxic”. The degraded at 2 h in series [6] was 76.8%.
With `O=C(O)Cc1ccccc1Nc1c(Cl)cccc1Cl` [DICLOFENAC SODIUM], the inhibition in vivo at 10 mg/kg in the series on Mus musculus [11] was found to be 56.5%.
Turning to `CC1C(=O)CC(c2ccc(F)cc2)N(C(=O)CCl)C1c1ccc(O)cc1` (stereo not given), the T is 38.72 °C with Rattus norvegicus [1], 38.3 °C in the series on Rattus norvegicus [3] and 37.16 °C in the series with Rattus norvegicus [7]. The molecule further returned a log partition coefficient (logP) in [2] of 1.14. Moreover, in the series on Mus musculus [4], the inhibition in vivo at 60 mg/kg stood at 51.2%. In addition, the Activity entry with Mus musculus [5] was “Non-toxic”. The degraded at 2 h in [6] was 43.2%.
In the case of `CN1C(=O)CN=C(c2ccccc2)c2cc(Cl)ccc21` [DIAZEPAM], the Activity entry with Mus musculus [12] is “Toxic”.
Take `CC1C(=O)CC(c2ccc(Cl)cc2)N(C(=O)CCl)C1c1ccc(O)cc1` (stereo not given): the T in the series with Rattus norvegicus [1] was found to be 38.92 °C; in the series on Rattus norvegicus [3], 38.5 °C; with Rattus norvegicus [7], 37.14 °C. The logP in series [2] came out at 1.05. Besides, the inhibition in vivo at 60 mg/kg in the series on Mus musculus [4] is 39.7%. For the same molecule, in the series with Mus musculus [5], the Activity entry was “Non-toxic”. In addition, the degraded at 2 h in series [6] was 42.7%.

As a reminder, the logP is the decadic logarithm of the partition coefficient of the neutral form, usually between octanol and water. Read a high logP as a more lipophilic compound. By inhibition in vivo is commonly meant the drop in the measured response relative to a control, in per cent.

The values are drawn from ChEMBL document CHEMBL3286132, “Syntheses, characterization and evaluation of novel 2,6-diarylpiperidin-4-ones as potential analgesic-antipyretic agents” (Eur J Med Chem, 2014).
